Here are results for two compounds from PMC10963326 (Heliyon, 2024).

The target of experiment [1] is human thrombin (Homo sapiens, UniProt P00734). Nature of the experiment: Direct inhibition of human thrombin, chromogenic substrate. In kind it is biochemical. As to conditions: highest concentration tested of 600 μM, data not shown. In a few lines: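 Thrombin 6 nM final in 20 mM Tris-HCl pH 7.4, 100 mM NaCl, 2.5 mM CaCl2, 0.1% PEG8000, with or without 0.02% Tween80, at 25 or 37 °C. Test compound (DMSO vehicle) added, then either 10 min preincubation or none. Spectrozyme TH at 50 μM final; initial A405 rate. Residual activity was the ratio to the no-compound rate, fitted to a logistic equation for IC50, HS and ΔY.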

The target in experiment [2] is thrombin exosite 1. As to conditions: binding to exosite 1 ref 21; cited from earlier work.

For the compound `CCCCCCCCCCCCOS(=O)(=O)[O-].[Na+]` [sodium dodecyl sulfate], in experiment [1], the inhibition of thrombin result is recorded as “did not inhibit”. The Kd is the free concentration of one partner at which half of the binding sites on the other are occupied at equilibrium, for simple one-to-one binding. As for [5 F]-Hir-(54–65)-(SO3^−) [HirP], in experiment [2], the Kd was 0.028 µM.
